From ChEMBL document CHEMBL3853352, “Anti-tubercular activities of 5,6,7,8-tetrahydrobenzo[4,5]thieno[2,3-d]pyrimidin-4-amine analogues endowed with high activity toward non-replicative Mycobacterium tuberculosis” (Bioorg Med Chem, 2016)
In brackets after ≈: the same amount, converted by molar mass.

What was measured:
[1] = test system: Mycobacterium tuberculosis; assay: Antimycobacterial activity against Mycobacterium tuberculosis H37Rv after 6 days by resazurin assay; type: functional; details: 144 h
[2] = Inhibition of Mycobacterium tuberculosis ADH assessed as decrease in conversion of L-alanine to pyruvate by measuring NADH by spectrophotometry; set-up: species or system Mycobacterium tuberculosis H37Rv
Method in brief: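 Mtb L-AlaDH oxidative deamination of L-alanine to pyruvate at 37 °C. NADH formation read at 340 nm. Compounds tested from 25 µM to 0.5 µM. Background read from the reaction mixture without enzyme. IC50 values calculated from the concentration series.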

[3] = test system: Mycobacterium tuberculosis; assay: Antimycobacterial activity against Mycobacterium tuberculosis H37Rv after 7 days by MABA; type: functional; details: 168 h
Method in brief: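 M. tuberculosis H37Rv inoculum taken from fresh LJ medium, resuspended in 7H9-S (7H9, 0.1% casitone, 0.5% glycerol, OADC), adjusted to McFarland No. 1 and diluted 1:20. Serial two-fold drug dilutions in 7H9-S, with growth and sterile controls. Incubated 7 days at 37 °C in normal atmosphere, then alamar blue added and incubated overnight. MIC = lowest concentration preventing the blue-to-pink change.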

[4] = test system: Mycobacterium tuberculosis H37Rv; assay: Inhibition of Mycobacterium tuberculosis ADH assessed as decrease in conversion of L-alanine to pyruvate at 25 uM by measuring NADH by spectrophotometry
[5] = Cytotoxicity against mouse RAW264.7 cells assessed as inhibition of cell proliferation at 50 ug/ml after 48 hrs by MTT assay; type: toxicity
Method in brief: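 RAW 264.7 mouse macrophages grown in RPMI with 10% FBS and penicillin/streptomycin, then seeded at about 5000 cells/well on poly-L-lysine-coated plates. Pre-incubated 24 h at 37 °C, 5% CO2, then exposed to compound for 48 h. MTT (0.5 mg/ml) added for 3 h and formazan read at 595 nm.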

[6] = test system: Mycobacterium tuberculosis; assay: Antimycobacterial activity against dormant stage of Mycobacterium tuberculosis H37Rv assessed as reduction in bacterial growth under nutrient starved conditions at 10 ug/ml for 7 days measured after 28 days; type: functional
Method in brief: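 H37Rv grown in 7H9/OADC, washed twice and resuspended in PBS, then held in sealed bottles at 37 °C for 6 weeks. Starved cultures exposed to compound at 10 ug/ml for 7 days. Cells diluted 10-fold serially to 10^-6 in 7H9/OADC and plated in triplicate. Incubated 28 days at 37 °C without agitation; wells with visible growth scored positive and MPN calculated.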

[7] = target: T1, L-lysine-epsilon aminotransferase (Mycobacterium tuberculosis) (UniProt P9WQ77); assay: Inhibition of Mycobacterium tuberculosis LAT at 25 uM
T1 sequence (whole entry): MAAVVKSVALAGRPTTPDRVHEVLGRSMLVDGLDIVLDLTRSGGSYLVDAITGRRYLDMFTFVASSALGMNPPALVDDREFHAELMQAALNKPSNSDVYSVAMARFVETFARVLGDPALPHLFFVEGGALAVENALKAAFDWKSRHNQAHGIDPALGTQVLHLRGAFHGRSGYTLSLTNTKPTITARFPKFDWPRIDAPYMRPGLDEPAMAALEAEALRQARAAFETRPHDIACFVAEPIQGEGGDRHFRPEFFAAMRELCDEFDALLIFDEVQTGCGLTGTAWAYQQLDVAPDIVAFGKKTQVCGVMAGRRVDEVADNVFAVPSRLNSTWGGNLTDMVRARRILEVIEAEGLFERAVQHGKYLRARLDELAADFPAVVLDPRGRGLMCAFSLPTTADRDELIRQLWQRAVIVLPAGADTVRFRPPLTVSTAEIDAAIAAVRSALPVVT

[8] = test system: Mycobacterium tuberculosis; assay: Binding affinity to Mycobacterium tuberculosis ADH assessed as change in melting temperature by Sypro orange dye based differential scanning fluorimetry
Method in brief: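 Thermal shift assay on Mtb L-AlaDH (100 µg/ml, 10 µl) in 100 mM HEPES-NaOH pH 7.8 with 6 µl of 15× Sypro Orange; compounds added in <10% DMSO. Samples equilibrated 3 min at 25 °C, then ramped to 95 °C in 0.1 °C steps. Tm taken as the lowest point of the first-derivative plot; shift measured against the native protein.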

| SMILES | MIC [1] | IC50 [2] | MIC [3] | inhibition [4] | inhibition at 48 h, 50 ug/ml [5] | fold change (FC) [6] | inhibition [7] | ΔTm [8] |
| --- | --- | --- | --- | --- | --- | --- | --- | --- |
| Cc1cccc(-c2nc(Nc3ccncn3)c3c(C)csc3n2)n1 | 0.76 µM (≈ 0.254 µg/mL) | – | – | – | – | – | – | – |
| Cc1cccc(C)c1Nc1nc(-c2ccccc2)nc2sc3c(c12)CCCC3 | – | 8.82 µM | 8.11 µM (≈ 3.13 µg/mL) | 50% | 25.5% | >1 | < 50% | – |
| Brc1ccc(Nc2nc(-c3ccccc3)nc3sc4c(c23)CCCC4)cc1 | – | 8.7 µM | 28.6 µM (≈ 12.5 µg/mL) | 50% | 20.4% | >1 | < 50% | – |
| Clc1ccc(Nc2nc(-c3ccccc3)nc3sc4c(c23)CCCC4)cc1 | – | 2.72 µM | 63.8 µM (≈ 25 µg/mL) | 50% | 20.8% | >1 | < 50% | – |
| CCc1nc(NCCc2ccccc2)c2c3c(sc2n1)CCCC3 | – | 1.82 µM | 37 µM (≈ 12.5 µg/mL) | 50% | 25.2% | >1 | < 50% | 1.4 °C |
